From article PMC5766731 (Clinical Pharmacokinetics, 2017)
Like-named read-outs stand apart in the source and are kept apart here.

How the values were obtained:
serum EPO levels = conditions: acute pharmacodynamic animal model; cited from earlier work
[1] = beagle dogs, oral route; cited from earlier work
[2] = system: serum erythropoietin (EPO), hemoglobin, hematocrit, reticulocyte count; test: Part I pharmacodynamics; assay type: in vivo, human; conditions: for mean serum EPO C max: placebo 9.6 mIU/L
In short: (§1)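 Serum EPO, hemoglobin, hematocrit and reticulocyte count were measured in blood taken before and after oral dosing. Regimens: part I single fasted doses 10–300 mg vs placebo; part II 100–300 mg on Days 1, 3, 5 vs placebo; part III single 150 mg, fasted vs fed, men and women. EPO expressed baseline-corrected. Post-dose vs baseline compared by paired two-sided t test, α = 0.05.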

[3] = cited from earlier work
cytochrome P450 (CYP) = conditions: cited from earlier work
[4] = Part II multiple ascending-dose pharmacokinetics; assay type: in vivo, human; conditions: for t max / AUCt / AUC∞ / Accumulation Index / C max / CL / V z/F_obs / t ½ / λz: part II, N 6; for t max: mean (range) per footnote; for AUCt / AUC∞ / Accumulation Index / C max / CL / V z/F_obs / t ½ / λz: mean ± SD
In short: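 Four panels of eight (six drug, two placebo) were dosed orally, fasted, with 100, 150, 200 or 300 mg on Days 1, 3 and 5. Blood was taken pre-dose and at 0.5–36 h after the Day 1 and Day 5 doses, pre-dose and 12, 24 and 36 h after Day 3, and 48 and 72 h after Day 5. Diluted-blood LC-MS/MS (LLOQ 2 ng/mL). Accumulation index was derived.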

[5] = system: serum erythropoietin (EPO), hemoglobin, hematocrit, reticulocyte count; test: Part III pharmacodynamics; assay type: in vivo, human; conditions: single 150 mg
In short: as §1

[6] = mice, oral route; cited from earlier work
[7] = Part I urinary recovery of ZYAN1; assay type: in vivo, human; conditions: for Amount recovered [mean ± SD] / Percentage recovered [mean ± SD]: urine, part I
In short: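 Urine collected pre-dose and over 0–12, 12–24, 24–36 and 36–48 h: after the single dose (10–300 mg, part I) or after each alternate-day dose on Days 1, 3 and 5 (part II). Total volume recorded; 5 mL aliquots stored at –80 ± 10 °C. Acetonitrile precipitation and LC-MS/MS with analog internal standard, urine calibration 2–5000 ng/mL, LLOQ 2 ng/mL. Amount and percentage of dose recovered calculated.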

[8] = after oral dosing across the species tested; cited from earlier work
[9] = 100 mg oral on Days 1, 3, 5, Day 1
[10] = 100 mg oral on Days 1, 3, 5, Day 5
[11] = 150 mg oral on Days 1, 3, 5, Day 1
[12] = 150 mg oral on Days 1, 3, 5, Day 5
[13] = 200 mg oral on Days 1, 3, 5, Day 1
[14] = 200 mg oral on Days 1, 3, 5, Day 5
[15] = 300 mg oral on Days 1, 3, 5, Day 1
[16] = 300 mg oral on Days 1, 3, 5, Day 5

O=C(O)CNC(=O)c1c(O)c2ccccc2n(OCC2CC2)c1=O [ZYAN1]
serum EPO levels (serum EPO levels): dose-related increase | tolerated dose, single-dose study [1]: up to 75 mg/kg | EPO response vs placebo ([2]; doses up to 150 mg): not markedly different from placebo | mean serum EPO C max ([2]; single dose 10 mg): 6.6 mIU/L | mean serum EPO C max ([2]; single dose 300 mg): 79.9 mIU/L | initiation of EPO rise after ZYAN1 administration ([2]; single dose, as early as): 6 h | hemoglobin increase observed in most of the subjects ([2]; single dose, more consistent from 100 mg and above): > 0.5 gm% | effect of acute and chronic kidney failure models on pharmacokinetics ([3]; rats vs normal control rats): did not alter the pharmacokinetics | increase in the exposure after complete removal of both kidneys ([3]; rats): 2 fold | potential for cytochrome P450 (CYP)-mediated drug–drug interactions (cytochrome P450 (CYP)): minimal potential | median t max, range ([4]; 100, 150, 200, 300 mg, first or fifth day of dosing): 1.5 to 3.0 h | accumulation of the drug ([4]; after first and third dose of 100, 150, 200, 300 mg, alternate-day dosing): no accumulation of the drug was observed | mean terminal t ½ ([4]; in vivo): approximately 10 h | t max [4, 9]: 2.00 (1.00–3.00) h | AUCt [4, 9]: 36,885.130 ± 11,488.927 h·ng/mL | AUC∞ [4, 9]: 38,817.512 ± 13,184.682 h·ng/mL | Accumulation Index [4, 9]: 1.027 ± 0.018 | C max [4, 9]: 6549.000 ± 1567.979 ng/mL | CL [4, 9]: 2834.521 ± 775.188 mL/h | V z/F_obs [4, 9]: 34,916.562 ± 8463.050 mL | t ½ [4, 9]: 8.811 ± 1.869 h | λz [4, 9]: 0.082 ± 0.020 h⁻¹ | t max [4, 10]: 2.00 (1.50–2.50) h | AUCt [4, 10]: 39,690.467 ± 11,051.227 h·ng/mL | AUC∞ [4, 10]: 40,102.984 ± 11,276.275 h·ng/mL | Accumulation Index [4, 10]: 1.106 ± 0.128 | C max [4, 10]: 6566.667 ± 1525.703 ng/mL | CL [4, 10]: 2744.020 ± 798.472 mL/h | V z/F_obs [4, 10]: 47,571.130 ± 18,996.205 mL | t ½ [4, 10]: 12.968 ± 6.654 h | λz [4, 10]: 0.065 ± 0.029 h⁻¹ | t max [4, 11]: 1.50 (1.00–3.50) h | AUCt [4, 11]: 59,780.215 ± 8539.865 h·ng/mL | AUC∞ [4, 11]: 62,811.249 ± 10,222.543 h·ng/mL | Accumulation Index [4, 11]: 1.025 ± 0.026 | C max [4, 11]: 8185.667 ± 1215.600 ng/mL | CL [4, 11]: 2487.695 ± 399.669 mL/h | V z/F_obs [4, 11]: 29,315.063 ± 6213.656 mL | t ½ [4, 11]: 8.390 ± 2.431 h | λz [4, 11]: 0.088 ± 0.025 h⁻¹ | t max [4, 12]: 1.75 (0.50–3.00) h | AUCt [4, 12]: 65,307.036 ± 9629.912 h·ng/mL | AUC∞ [4, 12]: 65,706.064 ± 9748.640 h·ng/mL | Accumulation Index [4, 12]: 1.043 ± 0.026 | C max [4, 12]: 8657.000 ± 1190.575 ng/mL | CL [4, 12]: 2398.514 ± 378.402 mL/h | V z/F_obs [4, 12]: 34,943.264 ± 6986.821 mL | t ½ [4, 12]: 10.205 ± 2.013 h | λz [4, 12]: 0.070 ± 0.015 h⁻¹ | t max [4, 13]: 2.00 (1.50–3.50) h | AUCt [4, 13]: 85,040.673 ± 12,019.503 h·ng/mL | AUC∞ [4, 13]: 88,180.063 ± 13,633.711 h·ng/mL | Accumulation Index [4, 13]: 1.017 ± 0.019 | C max [4, 13]: 13,203.333 ± 2762.033 ng/mL | CL [4, 13]: 2344.752 ± 361.388 mL/h | V z/F_obs [4, 13]: 25,167.492 ± 5973.588 mL | t ½ [4, 13]: 7.573 ± 2.103 h | λz [4, 13]: 0.097 ± 0.024 h⁻¹ | t max [4, 14]: 1.75 (0.50–2.50) h | AUCt [4, 14]: 77,994.986 ± 21,218.895 h·ng/mL | AUC∞ [4, 14]: 78,368.940 ± 21,616.249 h·ng/mL | Accumulation Index [4, 14]: 1.033 ± 0.018 | C max [4, 14]: 12,388.333 ± 1607.376 ng/mL | CL [4, 14]: 2758.333 ± 677.108 mL/h | V z/F_obs [4, 14]: 36,889.057 ± 5339.335 mL | t ½ [4, 14]: 9.534 ± 1.467 h | λz [4, 14]: 0.074 ± 0.012 h⁻¹ | t max [4, 15]: 3.00 (1.50–3.500) h | AUCt [4, 15]: 118,269.238 ± 28,910.037 h·ng/mL | AUC∞ [4, 15]: 123,020.455 ± 32,873.290 h·ng/mL | Accumulation Index [4, 15]: 1.017 ± 0.011 | C max [4, 15]: 19,286.667 ± 4086.434 ng/mL | CL [4, 15]: 2608.681 ± 641.704 mL/h | V z/F_obs [4, 15]: 29,476.605 ± 6045.099 mL | t ½ [4, 15]: 7.968 ± 1.106 h | λz [4, 15]: 0.088 ± 0.011 h⁻¹ | t max [4, 16]: 1.75 (1.00–2.00) h | AUCt [4, 16]: 105,472.355 ± 19,487.237 h·ng/mL | AUC∞ [4, 16]: 105,772.678 ± 19,542.028 h·ng/mL | Accumulation Index [4, 16]: 1.033 ± 0.022 | C max [4, 16]: 16,450.000 ± 3422.484 ng/mL | CL [4, 16]: 2992.073 ± 697.789 mL/h | V z/F_obs [4, 16]: 41,797.611 ± 17,743.925 mL | t ½ [4, 16]: 9.445 ± 1.819 h | λz [4, 16]: 0.076 ± 0.015 h⁻¹ | mean serum EPO concentrations, fasted vs fed [5]: no apparent difference | mean serum EPO concentrations, male vs female subjects ([5]; fasted or fed): no apparent difference | tolerated dose, single-dose study [6]: up to 300 mg/kg | urinary excretion of intact ZYAN1, average ([7]; healthy subjects): 36% | Amount recovered [mean ± SD] ([7]; single oral dose 10 mg): 3.63 ± 1.02 mg | Percentage recovered [mean ± SD] ([7]; single oral dose 10 mg): 36.270 ± 10.245% | Amount recovered [mean ± SD] ([7]; single oral dose 25 mg): 9.45 ± 1.76 mg | Percentage recovered [mean ± SD] ([7]; single oral dose 25 mg): 37.798 ± 7.059% | Amount recovered [mean ± SD] ([7]; single oral dose 50 mg): 18.99 ± 3.36 mg | Percentage recovered [mean ± SD] ([7]; single oral dose 50 mg): 37.995 ± 6.718% | Amount recovered [mean ± SD] ([7]; single oral dose 100 mg): 41.13 ± 12.06 mg | Percentage recovered [mean ± SD] ([7]; single oral dose 100 mg): 41.130 ± 12.064% | Amount recovered [mean ± SD] ([7]; single oral dose 150 mg): 56.23 ± 17.26 mg | Percentage recovered [mean ± SD] ([7]; single oral dose 150 mg): 37.485 ± 11.508% | Amount recovered [mean ± SD] ([7]; single oral dose 200 mg): 62.83 ± 18.11 mg | Percentage recovered [mean ± SD] ([7]; single oral dose 200 mg): 31.417 ± 9.056% | Amount recovered [mean ± SD] ([7]; single oral dose 300 mg): 82.66 ± 39.25 mg | Percentage recovered [mean ± SD] ([7]; single oral dose 300 mg): 27.555 ± 13.083% | oral absorption and bioavailability [8]: well-absorbed and highly bioavailable
